Measured values published in ChEMBL document CHEMBL4765452, “Discovery of (E)-N-(4-methyl-5-(3-(2-(pyridin-2-yl)vinyl)-1H-indazol-6-yl)thiazol-2-yl)-2-(4-methylpiperazin-1-yl)acetamide (IHMT-TRK-284) as a novel orally available type II TRK kinase inhibitor capable of overcoming multiple resistant mutants” (Eur J Med Chem, 2020).

Legend:
[1] = Antiproliferative activity in mouse BAF3 cells assessed as growth inhibition after 72 hrs by CCK8 assay; format: cell-based
Summary of the method: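 TEL- or LMNA-fusion isogenic BaF3 lines grown in RPMI 1640 with 10% FBS and 1% penicillin/streptomycin at 37 °C, 5% CO₂; suspension cells collected by spinning at 800 rpm for 4 min before use; growth inhibition scored as GI₅₀.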

[2] = biological target: BDNF/NT-3 growth factors receptor (Homo sapiens, UniProt Q16620); test: Inhibition of TEL fused TRKB (unknown origin) transfected in mouse BAF3 cells assessed as growth inhibition after 72 hrs by CCK8 assay; format: cell-based
Summary of the method: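 TEL-fusion isogenic BaF3 lines were built in-house and grown in RPMI 1640 with 10% FBS and 1% penicillin/streptomycin at 37 °C under 5% CO2. Cells were spun down before use.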

[3] = biological target: T1, High affinity nerve growth factor receptor (Homo sapiens, UniProt P04629); test: Inhibition of LMNA fused TRKA (unknown origin) transfected in mouse BAF3 cells assessed as growth inhibition after 72 hrs by CCK8 assay; format: cell-based
Target sequence in this assay (P04629 33-796 limits assumed): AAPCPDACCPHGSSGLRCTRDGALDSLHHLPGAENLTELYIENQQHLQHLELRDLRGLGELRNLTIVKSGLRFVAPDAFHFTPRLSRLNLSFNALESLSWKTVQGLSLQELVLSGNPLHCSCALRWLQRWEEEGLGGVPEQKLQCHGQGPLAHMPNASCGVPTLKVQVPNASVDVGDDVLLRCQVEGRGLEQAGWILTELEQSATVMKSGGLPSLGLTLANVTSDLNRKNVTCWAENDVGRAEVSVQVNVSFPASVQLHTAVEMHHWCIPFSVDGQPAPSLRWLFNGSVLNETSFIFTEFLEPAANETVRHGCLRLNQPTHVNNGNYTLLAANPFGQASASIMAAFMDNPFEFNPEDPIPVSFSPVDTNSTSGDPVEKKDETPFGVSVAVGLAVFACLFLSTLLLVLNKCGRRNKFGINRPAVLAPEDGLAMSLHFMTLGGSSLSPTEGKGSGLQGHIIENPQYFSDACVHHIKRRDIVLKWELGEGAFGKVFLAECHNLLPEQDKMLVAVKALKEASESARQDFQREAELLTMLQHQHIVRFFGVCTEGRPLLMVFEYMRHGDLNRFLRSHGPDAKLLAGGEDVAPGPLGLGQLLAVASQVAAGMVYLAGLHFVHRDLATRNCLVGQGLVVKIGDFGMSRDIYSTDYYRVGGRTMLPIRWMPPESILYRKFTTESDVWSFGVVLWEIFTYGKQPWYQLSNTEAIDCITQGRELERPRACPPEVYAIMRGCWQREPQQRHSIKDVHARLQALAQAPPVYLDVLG

[4] = biological target: High affinity nerve growth factor receptor (Homo sapiens, UniProt P04629, G595R); test: Inhibition of LMNA fused TRKA G595R mutant (unknown origin) transfected in mouse BaF3 cells assessed as reduction in phosphorylation at Y490 residue after 2 hrs by Western blot analysis; format: cell-based
[5] = biological target: High affinity nerve growth factor receptor (Homo sapiens, UniProt P04629, G667C); test: Inhibition of LMNA fused TRKA G667C mutant (unknown origin) transfected in mouse BaF3 cells assessed as reduction in phosphorylation at Y490 residue after 2 hrs by Western blot analysis; format: cell-based
Summary of the method: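 Isogenic BaF3 lines, made in-house, grown in RPMI 1640 with 10% FBS and 1% penicillin/streptomycin at 37 °C under 5% CO2. Serially diluted compound added for 2 h. Cells collected and lysed, and lysates analysed by western blotting for phospho-TRK. EC50 derived from the blots.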

[6] = Inhibition of LMNA fused TRKA G667S mutant (unknown origin) transfected in mouse BaF3 cells assessed as reduction in phosphorylation at Y490 residue after 2 hrs by Western blot analysis; details: Homo sapiens, BaF3, 2 h
[7] = biological target: T1, High affinity nerve growth factor receptor; test: Inhibition of TRKA in human KM-12-LUC cells assessed as reduction in ERK1/2 phosphorylation at T202/Y204 residues after 2 hrs by Western blot analysis; format: cell-based, KM12-Luc
Summary of the method: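 KM-12-LUC (TPM3-TRKA fused colon cancer cells) grown in RPMI 1640 with 10% FBS and 1% penicillin/streptomycin at 37 °C under 5% CO2. Serially diluted compound added for 2 h. Lysates western blotted for phospho-AKT (T308/S473) and phospho-ERK1/2 (T202/Y204).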
Target sequence in this assay (P04629 whole entry, the tested form may be a part): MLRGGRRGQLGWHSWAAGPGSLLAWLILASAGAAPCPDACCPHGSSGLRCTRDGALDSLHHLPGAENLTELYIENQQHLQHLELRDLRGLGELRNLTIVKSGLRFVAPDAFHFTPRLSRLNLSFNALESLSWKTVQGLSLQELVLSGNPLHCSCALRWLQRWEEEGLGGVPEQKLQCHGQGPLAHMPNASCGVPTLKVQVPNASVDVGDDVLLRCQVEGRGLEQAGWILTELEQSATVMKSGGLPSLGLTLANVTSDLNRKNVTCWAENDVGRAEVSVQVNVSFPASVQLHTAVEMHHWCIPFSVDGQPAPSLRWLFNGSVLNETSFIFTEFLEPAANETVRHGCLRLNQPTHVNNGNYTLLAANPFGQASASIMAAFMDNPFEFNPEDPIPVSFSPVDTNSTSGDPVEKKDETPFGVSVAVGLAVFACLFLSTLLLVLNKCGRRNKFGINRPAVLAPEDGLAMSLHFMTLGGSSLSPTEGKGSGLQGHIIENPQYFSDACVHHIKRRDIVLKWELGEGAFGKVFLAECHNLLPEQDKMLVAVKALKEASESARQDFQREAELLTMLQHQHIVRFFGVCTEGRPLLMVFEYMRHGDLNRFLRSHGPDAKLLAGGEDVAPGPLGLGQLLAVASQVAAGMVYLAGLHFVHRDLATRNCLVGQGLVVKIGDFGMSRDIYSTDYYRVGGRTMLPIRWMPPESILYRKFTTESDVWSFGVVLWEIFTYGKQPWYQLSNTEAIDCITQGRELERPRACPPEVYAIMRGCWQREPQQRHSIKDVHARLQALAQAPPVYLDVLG

[8] = AUC (0 to t) in mouse at 1 mg/kg, iv; format: ADME, organism-based; parameters: dose 1 mg/kg; details: in vivo
Summary of the method: (§1)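 Intravenous and oral arms were run in parallel in each species (mice, Sprague Dawley rats, beagle dogs). Exposure is reported as AUC0-t in ng/mL·h.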

[9] = AUC (0 to t) in mouse at 10 mg/kg, po; format: ADME, organism-based; parameters: dose 10 mg/kg; details: in vivo; summary of the method: as §1
[10] = Tmax in mouse at 10 mg/kg, po; format: ADME, organism-based; details: in vivo
Summary of the method: (§2)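 Single-dose PK in mice, Sprague Dawley rats and beagle dogs, given i.v. (1 mg/kg) or p.o. (10 mg/kg mice and rats; 5 mg/kg dogs). AUC0-t, T1/2, Tmax and oral bioavailability (F) derived from plasma profiles.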

[11] = Half life in mouse at 1 mg/kg, iv; format: ADME, organism-based; details: in vivo
[12] = Half life in mouse at 10 mg/kg, po; format: ADME, organism-based; details: in vivo
[13] = Cmax in mouse at 10 mg/kg, po; format: ADME, organism-based; parameters: route oral, dose 10 mg/kg; details: in vivo
[14] = Apparent clearance in Sprague-Dawley rat at 10 mg/kg, po; format: ADME, organism-based; details: in vivo, read-out: CLz/F (converted)
[15] = Cmax in Sprague-Dawley rat at 1 mg/kg, iv; format: ADME, organism-based; parameters: route intravenous, dose 1 mg/kg; details: in vivo
[16] = Cmax in Sprague-Dawley rat at 10 mg/kg, po; format: ADME, organism-based; parameters: route oral, dose 10 mg/kg; details: in vivo
[17] = Half life in Beagle dog at 5 mg/kg, po; format: ADME, organism-based, Canis lupus familiaris; details: in vivo
[18] = Apparent volume of distribution in Beagle dog at 1 mg/kg, iv; format: ADME, organism-based, Canis lupus familiaris; details: in vivo, read-out: Vz
[19] = Cmax in Beagle dog at 5 mg/kg, po; format: ADME, organism-based, Canis lupus familiaris; parameters: route oral, dose 5 mg/kg; details: in vivo
[20] = Oral bioavailability in Beagle dog at 5 mg/kg; format: ADME, organism-based, Canis lupus familiaris; details: in vivo; summary of the method: as §2
BaF3 [21] = test: Antitumor activity against mouse BAF3 cells harboring TEL fused TRKB allografted in nude mouse assessed as tumor growth inhibition at 80 mg/kg, po administered once daily for 10 days relative to control; format: functional; details: 240 h, time 10 day, read-out: TGI
Summary of the method: (§3)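 Nu/nu mice given 1 million BaF3 cells (TEL-TRKA, TEL-TRKB, TEL-TRKC, LMNA-TRKA-F589L or LMNA-TRKA-G667S) in DMEM, 1:1 with matrigel, injected subcutaneously into the right flank; oral gavage began at 200–400 mm³, 5 mice per group, compound in 0.5% methylcellulose/0.4% Tween 80 in ddH₂O, 10 days; tumor volume [(W²×L)/2] and body weight recorded daily; TGI versus vehicle.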

BaF3 [22] = test: Antitumor activity against mouse BAF3 cells harboring TEL fused TRKC allografted in nude mouse assessed as tumor growth inhibition at 80 mg/kg, po administered once daily for 10 days relative to control; format: functional; details: 240 h, time 10 day, read-out: TGI; summary of the method: as §3
BaF3 [23] = test: Antitumor activity against mouse BAF3 cells harboring TEL fused TRKB allografted in nude mouse assessed as tumor growth inhibition at 40 mg/kg, po administered once daily for 10 days relative to control; format: functional; details: 240 h, time 10 day, read-out: TGI; summary of the method: as §3
[24] = Toxicity in mouse xenografted with mouse BAF3 cells harboring TEL fused TRKA assessed as effect on body weight at 40 to 80 mg/kg, po administered once daily for 10 days; format: organism-based; details: in vivo, 240 h, dose 40-80 mg/kg/day, time 10 day
Summary of the method: (§4)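 nu/nu mice were given subcutaneous right-flank implants in 1:1 DMEM/matrigel: 1 million BaF3 fusion cells or 5 million KM-12-LUC cells. Oral gavage started at 150–200 mm3 (xenograft) or 200–400 mm3 (allograft). Dosing used 40 or 80 mg/kg in HKI vehicle (0.5% methylcellulose/0.4% Tween 80 in ddH2O), with 5 mice per group. Body weight was recorded daily and behaviour observed.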

BaF3 [25] = test: Antitumor activity against mouse BAF3 cells harboring TEL fused TRKA allografted in nude mouse assessed as tumor growth inhibition administered orally once daily for 10 days; format: functional, cell-based; details: dose 40-80 mg/kg/day, time 10.0 day; summary of the method: as §3
[26] = Toxicity in mouse xenografted with mouse BAF3 cells harboring […] TRKA-G667S mutant assessed as effect on body weight at 40 to 80 mg/kg, po administered twice daily for 10 days; format: organism-based; details: in vivo, 240 h, dose 40-80 mg/kg, time 10 day; summary of the method: as §4
KM12-Luc = test: Antitumor activity against human […] cells xenografted in nude mouse assessed as tumor growth inhibition administered orally once daily for 10 days relative to control; format: functional, cell-based; details: dose 40-80 mg/kg/day, time 10.0 day
Summary of the method: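 Nu/nu mice given 5 million KM-12-LUC cells in DMEM, 1:1 with matrigel, injected subcutaneously into the right flank; oral gavage started at tumor size 150–200 mm³, 5 mice per group, compound in 0.5% methylcellulose/0.4% Tween 80 in ddH₂O; body weight and tumor volume [(W²×L)/2] measured daily; TGI versus vehicle.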

Chain of BDNF/NT-3 growth factors receptor (Q16620 32-822 limits assumed): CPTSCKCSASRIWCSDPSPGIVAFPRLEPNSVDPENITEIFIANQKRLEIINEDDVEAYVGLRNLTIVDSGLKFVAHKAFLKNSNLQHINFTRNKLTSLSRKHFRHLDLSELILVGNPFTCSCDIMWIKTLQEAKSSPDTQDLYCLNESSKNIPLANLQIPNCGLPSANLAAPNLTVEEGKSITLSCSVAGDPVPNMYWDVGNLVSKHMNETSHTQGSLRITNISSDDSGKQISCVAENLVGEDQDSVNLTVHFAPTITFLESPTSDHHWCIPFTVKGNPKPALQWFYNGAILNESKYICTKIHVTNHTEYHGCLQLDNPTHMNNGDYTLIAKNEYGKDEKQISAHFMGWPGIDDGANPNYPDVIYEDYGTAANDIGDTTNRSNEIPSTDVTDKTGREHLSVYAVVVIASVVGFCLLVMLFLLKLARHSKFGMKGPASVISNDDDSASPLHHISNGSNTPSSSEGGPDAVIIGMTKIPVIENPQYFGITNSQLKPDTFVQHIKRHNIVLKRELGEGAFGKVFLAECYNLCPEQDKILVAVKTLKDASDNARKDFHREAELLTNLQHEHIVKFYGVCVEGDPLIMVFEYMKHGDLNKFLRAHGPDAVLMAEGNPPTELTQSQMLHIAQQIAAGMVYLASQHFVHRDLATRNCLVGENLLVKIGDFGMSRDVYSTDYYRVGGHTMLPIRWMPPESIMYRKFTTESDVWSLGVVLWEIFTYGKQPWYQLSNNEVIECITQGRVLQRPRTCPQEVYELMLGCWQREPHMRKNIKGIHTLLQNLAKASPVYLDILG
Chain of High affinity nerve growth factor receptor (Homo sapiens, UniProt P04629, G595R) (P04629 33-796 G595R limits assumed): as the sequence (P04629 33-796 limits assumed) above, with G563R counted along it
Chain of High affinity nerve growth factor receptor (Homo sapiens, UniProt P04629, G667C) (P04629 33-796 G667C limits assumed): as the sequence (P04629 33-796 limits assumed) above, with G635C counted along it

Molecule `Cc1nc(NC(=O)CN2CCN(C)CC2)sc1-c1ccc2c(/C=C/c3ccccn3)n[nH]c2c1` has a GI50 at 72 h [1] of 1400 nM, a GI50 [2] of 8.2 nM and a GI50 [3] of 7 nM. For the same molecule, the EC50 [4] was 120 nM, the EC50 [5] was 67 nM and the EC50 [6] was 74 nM. It also gave an EC50 [7] of under 30 nM, an AUC(0-t) [8] of 748 ng·h/mL and an AUC(0-t) [9] of 1430 ng·h/mL. For the same molecule, the Tmax [10] was 1.5 h, the t1/2 [11] was 2.6 h and the t1/2 [12] was 3.4 h. For the same molecule, the Cmax [13] was 258 ng/mL, the CL/F [14] was 170 mL/min/kg and the Cmax [15] was 363 ng/mL. The Cmax [16] was 139 ng/mL, the t1/2 [17] was 11.8 h and the Vd [18] was 17.5 L/kg. For the same molecule, the Cmax [19] was 131 ng/mL, the bioavailability [20] was 35% and the inhibition in vivo at 80 mg/kg/day (BaF3 [21]) was 92.7%. For the same molecule, the inhibition in vivo at 80 mg/kg/day (BaF3 [22]) was 57.5%, the inhibition in vivo at 40 mg/kg/day (BaF3 [23]) was 83.1% and the Activity [24] was “Non-Toxic”. For the same molecule, the Activity (BaF3 [25]) was “Dose-dependent effect”, the Activity [26] was “Non-Toxic” and the Activity (KM12-Luc) was “Dose-dependent effect”.
